Bioassay records: PubChem BioAssay, several laboratories
A selection: hits, their analogues and other compounds. The true share with any hit is near 11%.
WT yeast gro inh – growth inhibition of WT yeast, mitochondrial fusion screen; inhibition, % at 10 µM; actives 2.1% (n = 190,000); mitochondrial fusion phenotypic screen, WT strain; in the data active = inhibition above about 58%; tested in S. cerevisiae
Diaphorase inh – inhibits diaphorase or chemically oxidizes, flagging diaphorase assay artifacts | diaphorase resazurin-to-resorufin fluorescence, NADH, 16 min; bacterial (C. kluyveri) enzyme, not human | inhibition, % at 20 µM | actives 0.69% (n = 190,000) | AID 1217;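 active = primary screen inhibition at 20 µM above a set limit, cut at about 50% in these data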;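 also: plate controls were DMSO with full reaction for no effect and wells lacking NADH for full effect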
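Assay system: diaphorase enzyme from Clostridium kluyveri; Input: enzyme working solution with 0.14 U/mL diaphorase; Timing: 16 min at room temperature; Technique: resorufin fluorescence, excitation 544 nm, emission 590 nm; Benchmarks: positive control minus NADH, DMSO neutral control.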
L major viab – reduces viability of Leishmania major promastigotes. AID 1063. actives 9% (n = 200,000). resazurin fluorescence viability. inhibition, % at 10 µM;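 also: promastigotes grown with compound for 44 hours at 28 °C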
G6PDH counter – inhibits Leuconostoc G6PDH, flagging false hits in G6PDH-based assays; Purified L. mesenteroides G6PDH, diaphorase/resazurin coupled fluorescence, 45 min; inhibition, % at 5 µM; actives 0.12% (n = 200,000)
Diaph act CS – diaphorase activation or chemical reduction counter-screen; Diaphorase/resazurin coupled assay, resorufin fluorescence, 16 min; active compounds read high; 1 = vehicle wells, 0 = NADH-free wells; activation factor at 20 µM; actives 0.005% (n = 190,000); AID 1229;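 active = diaphorase activity raised at least twofold by the compound at 20 µM; inactive = activation factor below 2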
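System – purified diaphorase enzyme from Clostridium kluyveri · Input – enzyme 0.07 U/mL final · Also added – final NADH 0.114 mM, resazurin 0.1 mM · Measured by – fluorescence of resorufin, 544 nm excitation, 590 nm emission · Timing – 16 min enzyme reaction, ambient temperature · Measure – resorufin increase flagging diaphorase activators or reducers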
Numbers without * were called inactive; . = not tested or not shown. Rule as the data show it, unless noted: active = inhibition above about 50%; inactive = the rest.

SMILES	WT yeast gro inh	Diaphorase inh	L major viab	G6PDH counter	Diaph act CS
Cc1nc(C#N)c(N/N=C/c2c(F)cccc2Cl)o1	8.6	17.4	-3.1	4.4	0.8
CCN(CC)c1ccc(/C=N/NC(=O)CCC(=O)NCc2ccccc2)c(O)c1	15.1	21.0	97.6*	-3.0	0.8
CCOc1cc(CNCCO)cc(Br)c1OCc1ccccc1Cl	97.7*	5.2	99.7*	5.0	0.9
Fc1cccc(CN2CCN(Cc3nc(-c4cnccn4)no3)CC2)c1	-17.6	6.9	-2.1	3.4	0.9
COc1ccc(/C=N/N=C2/NC(=O)C(c3ccccc3)(c3ccccc3)S2)cc1	10.5	6.4	-5.1	4.4	0.9
COc1ccc(C(=O)/C=C/c2ccc(O)cc2)c(O)c1CC=C(C)C	87.2*	16.3	6.9	18.5	0.8
COc1ccccc1CNC(=O)/C=C/c1ccc(S(=O)(=O)NCc2ccco2)cc1	-4.1	14.3	10.0	2.9	0.9
Cc1ccc(-c2nc(NCc3ccco3)c3ccccc3n2)cc1	67.3*	12.0	100.0*	-1.1	0.9
O=C1CCCC2=C1C(c1ccco1)Nc1ccc(C(=O)c3ccccc3)cc1N2 (centres undefined)	-4.9	67.6*	73.3*	32.3	0.3
COCCN(C)C(=O)CC1C(=O)NCCN1CC(c1ccccc1)c1ccccc1 (centres undefined)	-8.6	24.4	-7.1	12.8	0.8
N#Cc1nc(-c2ccc(OCc3ccccc3Cl)cc2)oc1NCCCn1ccnc1	0.6	-45.3	99.3*	-0.1	1.5
CN1CCN(CCCNC(=O)c2ccc(CSCc3cccc(Cl)c3)o2)CC1	-17.4	-6.3	99.4*	5.6	1.1
Cc1cc(NC(=O)CSc2nnc(-c3ccncc3)n2-c2ccc(F)cc2)no1	6.0	-7.2	10.5	2.8	1.1
COc1cccc(OCCCCN2CCCCC2)c1	-6.3	13.3	97.4*	-19.5	0.9
Cc1ncc(CN2CCCC(CCC(=O)NCc3ccccc3F)C2)s1 (centres undefined)	6.1	12.9	77.2*	3.6	0.9
CC(C)N1CCN(CC#Cc2ccccc2)CC1CCO (centres undefined)	0.9	.	-3.3	11.7	.
Cc1cccc(CCN=c2c([N+](=O)[O-])nn(-c3ccccc3)n2O)c1	10.9	-4.4	61.9*	11.3	1
O=C(c1cccc(COc2ccc(Cl)cc2Cl)c1)N1CCN(c2ccccn2)CC1	77.1*	19.9	-2.4	12.3	0.8
CCNS(=O)(=O)c1ccc(NC(=O)c2ccc(Cn3cc([N+](=O)[O-])cn3)o2)cc1	-12.4	3.7	0.6	0.6	1
Cc1ccc(-n2c(C3CC3c3ccc(Cl)cc3)n[nH]c2=S)cc1 (centres undefined)	23.5	24.7	-0.9	2.9	0.8
COc1cc(C=Nc2cccc(C)c2)c(O)c([N+](=O)[O-])c1	6.2	22.7	67.6*	6.5	0.8
COc1cc2c3nnc(-c4ccc(F)cc4)c-3cn(Cc3ccccc3)c2cc1OC	-3.6	-10.0	22.0	-58.9	1.1
CC1(C)CC(=O)C2=C(C1)OC1=C(C(=O)CC(C)(C)C1)C2c1ccc(O)cc1O	4.6	32.1	75.8*	-0.5	0.7
Cc1ccc(CNC(N)=S)cc1	-1.0	13.6	-1.8	-4.0	0.9
Cc1cccc2sc(N(CCCN(C)C)C(=O)CCc3ccccc3)nc12	91.8	8.5	24.3	-14.6	0.9
SMILES	WT yeast gro inh	Diaphorase inh	L major viab	G6PDH counter	Diaph act CS
CC(=O)N/N=C(\C)c1ccc2c(c1)OCCO2	-9.2	12.1	-5.6	7.5	0.9
CC(C)c1nc(SCC(=O)N2CCCc3ccccc32)c2c(=O)n(C)c(=O)n(C)c2n1	44.0	25.3	51.2*	-23.3	0.7
C=CCc1ccc(OCCCCN2CC(C)OC(C)C2)c(OC)c1 (centres undefined)	13.2	5.6	98.5*	3.4	0.9
CCOC(=O)c1nn(-c2cccc(C)c2)c2nnc(Cc3ccc(C)cc3)c(=O)n12	-0.1	12.4	-9.2	0.3	0.9
COc1ccc(/C=C/C(=O)NC2CCCCCCC2)cc1S(=O)(=O)N1CCOCC1	-9.6	6.5	87.5*	6.2	0.9
CCn1c(=O)c(C2=NS(=O)(=O)c3ccccc3N2)c(O)c2ccccc21	.	-2.1	.	-2.1	1
